{"source": "paper PMC3079198", "about": "(Journal of the American Chemical Society, 2011)", "key": {"[1]": {"system": "H1299 cells with deleted p53", "experiment": "Caspase-Glo 3/7 assay in H1299 cells", "format": "cell-based, human", "conditions": "20 μM, 24 h", "outline": "(§1)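 Human lung cancer cells, H460 (wild-type p53) and H1299 (p53 deleted), were exposed for 24 h to test compound at 20 μM. Controls were DMSO, a negative-control compound (20 μM) and a known MDM2 inhibitor as positive control (20 μM). Caspase 3/7 activity was then measured with the Caspase-Glo 3/7 assay kit.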"}, "[2]": {"system": "H460 cells with wild type p53", "experiment": "Caspase-Glo 3/7 assay in H460 cells", "format": "cell-based, human", "conditions": "20 μM, 24 h", "outline": "as §1"}}}
{"smiles": "CC(C)(C)C[C@H]1N[C@@H](C(=O)NCCN2CCOCC2)[C@H](c2cccc(Cl)c2F)[C@@]12C(=O)Nc1cc(Cl)ccc12", "note": "[MI-63]", "values": [{"measurement": "effect on caspase 3/7 activity", "setting": "[1]", "result": "no effect"}, {"measurement": "induction of caspase 3/7 activity", "setting": "[2]", "result": "~5", "unit": "fold"}]}
